LMPTP block: blocks human LMPTP phosphatase. inhibition, % at 20 µM. hit rate 0.22% among 360,000. recombinant LMPTP-A, OMFP fluorogenic substrate, fluorescence intensity. P24666;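 active = compounds that cut the enzyme signal by at least half of the control window in the single-dose screen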
Target sequence (P24666 whole entry, looked up): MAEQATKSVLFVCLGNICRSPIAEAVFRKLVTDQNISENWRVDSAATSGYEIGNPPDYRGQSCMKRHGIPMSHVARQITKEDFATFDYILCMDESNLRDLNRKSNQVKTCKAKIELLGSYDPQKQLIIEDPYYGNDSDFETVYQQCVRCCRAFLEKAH
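Test system: LMPTP-A phosphatase enzyme; input: 0.625 nM LMPTP-A final; reagent: OMFP substrate, 400 µM final; compound dosing: 20 µM single dose, 3% DMSO; incubation: 50 min dark incubation at room temperature; measured by: endpoint fluorescence intensity from OMFP dephosphorylation; measure: % inhibition relative to no-enzyme and uninhibited control wells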
Scp-1 inhibitor: inhibitors of human Scp-1 phosphatase. Q9GZU7. inhibition, % at 20 µM. AID 493091. Recombinant Scp1, phosphopeptide, malachite green phosphate absorbance. hit rate 0.88% among 340,000;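 active = inhibition above about 50% at 20 µM, limit read from the data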
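Test system: SCP-1 catalytic domain; Buffer or medium: Acidic Tris acetate buffer with magnesium and detergent; Also added: Phosphorylated 17-residue peptide substrate; Compound: single 20 µM dose, 1% DMSO; Schedule: enzyme reaction 45 min at room temperature, colour 5 min, stabilisation 30 min; Signal: Phosphate-binding colour reagent, absorbance read at 630 nm.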
STEP inh: STEP (human) phosphatase inhibition; AID 588621; inhibition, % at 20 µM; recombinant STEP, OMFP fluorogenic substrate, fluorescence; hit rate 0.25% among 360,000; P54829;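 active = inhibition at 20 µM, scaled per plate between control wells, above about 37%, limit read from the data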
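Measure: Control-normalized % inhibition with plate pattern correction | Test system: STEP phosphatase, cell-free reaction | Medium: pH 6.0 Bis-Tris with DTT and Tween 20 | Technique: Fluorescence, 480/540 nm | Times: Reaction 20 min, ambient temperature | Doses: Single compound dose of 20 µM, 1% DMSO final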
SUMO1-SIM PPI: SUMO1-SIM interaction modulation; P63165; SUMO1 binding to a labelled peptide, TR-FRET, 1 h; inhibition, % at 20 µM; hit rate 0.33% among 360,000; in the data active = inhibition above about 37%
Target sequence (P63165 whole entry, looked up): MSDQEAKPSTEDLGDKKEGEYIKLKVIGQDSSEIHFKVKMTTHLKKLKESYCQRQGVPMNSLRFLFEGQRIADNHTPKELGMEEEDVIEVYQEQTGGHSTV
DNMT1 inh: blocks human DNA methyltransferase DNMT1; P26358; DNMT1 molecular beacon, Hinp1I cleavage, fluorescence; inhibition (reported as % activation of signal), % at 10 µM; hit rate 0.83% among 360,000; in the data active = inhibition above about 50%
NadD block: blocks S. aureus nicotinate mononucleotide adenylyltransferase | purified NadD enzyme, colorimetric absorbance read-out | inhibition, % at 20 µM | hit rate 0.78% among 360,000; in the data active = inhibition above about 26%
NadD conf: NadD (S. aureus) inhibition, single concentration confirmation; shares compounds with NadD block; purified S. aureus NadD, colorimetric enzyme assay; inhibition, % at 20 µM; hit rate 13% among 2,000; AID 624309; in the data active = inhibition mostly above about 42%, no sharp cut-off; inactive = mostly below about 42%
A number is an active result; 0 = inactive; - = no result shown. Sampled rows, rich in hits. Any-hit rate of the full collection: about 2.4%.

SMILES | LMPTP block | Scp-1 inhibitor | STEP inh | SUMO1-SIM PPI | DNMT1 inh | NadD block | NadD conf
Cc1ccc(C(=O)COC(=O)c2ccc(Cl)c(N)c2)s1 | 0 | 0 | 0 | 0 | 0 | 0 | -
CC1CC(NC(=O)c2c(O)nc3sccn3c2=O)CC(C)(C)C1 (stereo unspecified) | 0 | 0 | 0 | 0 | 0 | 35 | 0
O=c1[nH]c(C2CCN(S(=O)(=O)c3ccc(F)cc3)CC2)nc2c1nnn2Cc1ccc2c(c1)OCCO2 | 0 | 0 | 0 | 0 | 0 | 30 | 0
CCC(Sc1nc2ccsc2c(=O)n1Cc1ccc(C(=O)O)cc1)C(=O)Nc1ccc(C)c(Cl)c1 (stereo unspecified) | 0 | 0 | 0 | 0 | 0 | 48 | 47
N#Cc1cccnc1N1CCN(C(=O)c2cccc3c2C(=O)c2ccc(-c4ccc(Cl)c(C(F)(F)F)c4)cc2S3(=O)=O)CC1 | 0 | 0 | 0 | 0 | 0 | 35 | 0
O=C(N/N=C/c1ccsc1)c1cc2ccccc2o1 | 0 | 0 | 0 | 0 | 0 | 0 | -
Cc1ccc(S(=O)(=O)N2CCCC(c3nc4c(nnn4Cc4ccc5c(c4)OCCO5)c(=O)[nH]3)C2)cc1 (stereo unspecified) | 0 | 0 | 0 | 0 | 0 | 37 | 0
O=C(c1cc2sccc2n1Cc1ccccc1)N1CCN(c2nc3ccccc3s2)CC1 | 0 | 0 | 0 | 0 | 0 | 34 | 0
Nn1c(SCC(=O)Nc2ccc(F)cc2F)nnc1C1CCCCC1 | 0 | 0 | 0 | 0 | 0 | 0 | -
Cc1nc(SCC(=O)Nc2c(C)n(C)n(-c3ccccc3)c2=O)c(C#N)c(C)c1C | 0 | 0 | 0 | 0 | 0 | 0 | -
CCOc1cc(/C=N\Nc2ccc([N+](=O)[O-])cc2)ccc1OCC(=O)Nc1ccc(C)c(C)c1 | 0 | 0 | 0 | 0 | 0 | 44 | 0
